ChEMBL document CHEMBL4014309, “Development of an Acrylate Derivative Targeting the NLRP3 Inflammasome for the Treatment of Inflammatory Bowel Disease” (J Med Chem, 2017)
The source made the active and inactive calls. The rule behind the calls is not given here.

What was measured:
Rattus norvegicus [1] = assay: Antiinflammatory activity in DNBS-induced Sprague-Dawley rat colitis model assessed as DNBS-induced macroscopic damage score at 12.5 mg/kg/day, ig administered as suspension in olive oil for 6 days simulatneously with 6 days of DNBS-challenge (reference value: 8.6 +/- 0.6); assay type: functional
Rattus norvegicus [2] = assay: Antiinflammatory activity in DNBS-induced Sprague-Dawley rat colitis model assessed as attenuation of DNBS-induced decrease in colonic length administered ig as suspension in olive oil for 6 days simulatneously with 6 days of DNBS-challenge; assay type: functional
Rattus norvegicus [3] = assay: Anti-inflammatory activity in DNBS-induced Sprague-Dawley rat colitis model assessed as reduction in DNBS-induced increase in MPO levels in colon at 12.5 to 50 mg/kg/day, ig for 6 days simulatneously with 6 days of DNBS-challenge by ELISA; assay type: functional, organism-based
How it was run: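 DNBS colitis (15 mg intrarectal in 50% ethanol) was treated by the intragastric route for 6 days from induction (1 mg/kg/day in 1% methylcellulose, or 12.5–50 mg/kg/day in olive oil). Colonic samples (30 mg) were taken adjacent and distal to the necrotic area, homogenized, and assayed for MPO by ELISA. Results are ng MPO per mg tissue, mean ± SEM, n = 10.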

[4] = molecular target: NACHT, LRR and PYD domains-containing protein 3 (Homo sapiens) (UniProt Q96P20); assay: Irreversible inhibition of His-FLAG- tagged NLRP3-ATPase (unknown origin) at 100 uM preincubated for 55 mins followed by compound wash-out and ATP addition measured after 40 mins by ADP-Glo assay
How it was run: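 His-FLAG NLRP3 (105 ng/well) captured on anti-FLAG-coated, BSA-blocked wells for 3 h at 4 °C. Compound (100 µM final, 2% DMSO) preincubated 55 min at 37 °C. Wells were washed three times (or not washed), then ATP (250 µM) was added for 40 min at 37 °C. ADP was read by ADP-Glo. Equal protein loading was checked by anti-His ELISA.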

Mus musculus = species on record: Mus musculus; assay: Inhibition of NF-kB signaling pathway in C57BL/6 mouse bone marrow derived macrophages assessed as reduction in LPS-induced TNFalpha gene expression at 10 to 100 uM preincubated for 30 mins followed by LPS stimulation measured after 4 hrs by qRT-PCR analysis
How it was run: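 C57BL/6 bone marrow macrophages, differentiated with 20% L-cell medium, were preincubated with compound for 30 min. They were then left untreated or given LPS (1 ng/mL, 4 h). Tnfa, Il6 and Il1b expression was measured by quantitative RT-PCR as 2^-ΔΔCt.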

[5] = Cysteamine reactivity in PBS assessed as free compound level at pH 7.4 measured after 30 mins by DTNB reagent based RP-UHPLC analysis
How it was run: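 The compound was reacted with excess cysteamine in pH 7.4 phosphate buffer with CH3CN cosolvent at 37 °C. Remaining compound was followed by UHPLC over 4 h, sampled at 30 min, 60 min and 4 h, and expressed as percent of starting concentration.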

[6] = molecular target: NACHT, LRR and PYD domains-containing protein 3 (Homo sapiens) (UniProt Q96P20); assay: Inhibition of recombinant YFP-tagged NLRP3 (unknown origin) expressed in HEK293 cells co-expressing luciferase assessed as initial conformational changes in protein by measuring increase in nigericin-induced decrease in intracellular K+ level at 10 to 100 uM measured after 24 hrs by BRET assay; assay type: cell-based
How it was run: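 HEK293 cells stably expressing YFP-NLRP3-Luc were grown in DMEM with 10% FCS, plated on poly-L-lysine, and exposed to compound or vehicle (15 h per methods; 24 h per figure legend). Cells were washed, then BRET was read after adding coelenterazine-H (5 µM). Kinetics used nigericin (10 µM) in vehicle or high-K+ (140 mM) buffer. Slopes of three phases were taken; mean ± SEM, n = 5–12.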

Rattus norvegicus [7] = assay: Anti-inflammatory activity in DNBS-induced Sprague-Dawley rat colitis model assessed as reduction in DNBS-induced IL-1beta levels in colon administered ig for 6 days simulatneously with 6 days of DNBS-challenge by ELISA; assay type: functional
Rattus norvegicus [8] = assay: Antiinflammatory activity in DNBS-induced Sprague-Dawley rat colitis model assessed as DNBS-induced macroscopic damage score at 25 mg/kg/day, ig administered as suspension in olive oil for 6 days simulatneously with 6 days of DNBS-challenge (reference value: 8.6 +/- 0.6); assay type: functional
[9] = molecular target: NACHT, LRR and PYD domains-containing protein 3 (Homo sapiens) (UniProt Q96P20); assay: Inhibition of recombinant human NLRP3 ATPase assessed as hydrolysis of ATP at 50 uM preincubated for 15 mins followed by addition of ATP measured after 40 mins by ADP-Glo assay
How it was run: (§1)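 Human recombinant NLRP3 (0.105 µg) in 20 mM Tris-HCl pH 7.8, 133 mM NaCl, 20 mM MgCl2, 3 mM KCl, 0.56 mM EDTA, 0.5% DMSO. Compound (100 or 50 µM) was preincubated 15 min at 37 °C, then ATP (250 µM) was added for 40 min at 37 °C. ADP was read by ADP-Glo luminescence. Result is % inhibition vs vehicle; mean ± SEM, ≥3 experiments.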

Rattus norvegicus [10] = assay: Anti-inflammatory activity in DNBS-induced Sprague-Dawley rat colitis model assessed as DNBS-induced IL-1beta levels in colon at 25 mg/kg/day, ig for 6 days simulatneously with 6 days of DNBS-challenge by ELISA (reference value: 22.3 +/- 2.9 ng/mg); assay type: functional
Rattus norvegicus [11] = assay: Anti-inflammatory activity in DNBS-induced Sprague-Dawley rat colitis model assessed as DNBS-induced IL-1beta levels in colon at 50 mg/kg/day, ig for 6 days simulatneously with 6 days of DNBS-challenge by ELISA (reference value: 22.3 +/- 2.9 ng/mg); assay type: functional
Rattus norvegicus [12] = assay: Antiinflammatory activity in DNBS-induced Sprague-Dawley rat colitis model assessed as reduction in DNBS-induced spleen weight increase by measuring increase in spleen weight at 12.5 mg/kg/day, ig administered as suspension in olive oil for 6 days simulatneously with 6 days of DNBS-challenge measured daily during compound dosing (reference value: 39.3%); assay type: functional; parameters: scale not given: the % may be the effect or the level left
How it was run: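 Spleen weight was used as an index of systemic inflammation. Rats had intrarectal DNBS (15 mg/0.25 mL 50% ethanol) and 6 days of intragastric dosing: 1 mg/kg/day in 1% methylcellulose, or 12.5–50 mg/kg/day in 0.2 mL olive oil. The spleen was weighed at sacrifice and expressed as percent increase versus control, n = 10.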

[13] = molecular target: NACHT, LRR and PYD domains-containing protein 3 (Homo sapiens) (UniProt Q96P20); assay: Inhibition of recombinant human NLRP3 ATPase assessed as hydrolysis of ATP preincubated for 15 mins followed by addition of ATP measured after 40 mins by ADP-Glo assay; how it was run: as §1

Chain of NACHT, LRR and PYD domains-containing protein 3 (Homo sapiens) (Q96P20 whole entry, the tested form may be a part): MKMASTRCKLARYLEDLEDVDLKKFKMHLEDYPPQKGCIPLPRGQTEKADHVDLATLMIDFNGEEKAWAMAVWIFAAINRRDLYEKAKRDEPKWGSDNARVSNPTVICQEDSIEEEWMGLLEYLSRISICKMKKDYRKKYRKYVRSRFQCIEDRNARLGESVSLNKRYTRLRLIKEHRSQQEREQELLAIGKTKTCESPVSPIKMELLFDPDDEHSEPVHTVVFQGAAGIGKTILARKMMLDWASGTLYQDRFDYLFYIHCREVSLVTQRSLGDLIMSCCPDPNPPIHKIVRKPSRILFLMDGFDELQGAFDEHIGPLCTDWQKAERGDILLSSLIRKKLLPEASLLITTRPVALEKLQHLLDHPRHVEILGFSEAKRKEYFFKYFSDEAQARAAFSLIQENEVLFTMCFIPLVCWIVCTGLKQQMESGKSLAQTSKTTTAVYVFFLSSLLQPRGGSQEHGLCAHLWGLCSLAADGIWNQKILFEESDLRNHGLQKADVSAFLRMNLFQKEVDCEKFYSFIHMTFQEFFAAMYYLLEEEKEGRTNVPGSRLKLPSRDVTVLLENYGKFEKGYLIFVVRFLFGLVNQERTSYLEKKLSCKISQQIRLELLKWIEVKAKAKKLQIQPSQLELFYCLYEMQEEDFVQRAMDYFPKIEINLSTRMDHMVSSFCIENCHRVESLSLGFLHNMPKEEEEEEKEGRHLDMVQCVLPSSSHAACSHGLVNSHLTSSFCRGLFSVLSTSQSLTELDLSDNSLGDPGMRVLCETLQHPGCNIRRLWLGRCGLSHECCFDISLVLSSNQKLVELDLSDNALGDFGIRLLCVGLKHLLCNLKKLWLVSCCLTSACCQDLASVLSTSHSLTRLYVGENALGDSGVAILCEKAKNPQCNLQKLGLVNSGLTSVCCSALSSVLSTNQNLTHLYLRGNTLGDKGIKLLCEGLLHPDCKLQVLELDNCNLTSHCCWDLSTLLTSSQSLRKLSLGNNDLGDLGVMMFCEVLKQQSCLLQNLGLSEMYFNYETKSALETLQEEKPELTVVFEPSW

Compound: C=C(Cc1ccccc1Cl)C(=O)OCC
- Activity_index (Rattus norvegicus [1]): 4.7
- Activity (Rattus norvegicus [2]): Dose-dependent effect
- Activity (Rattus norvegicus [3]): Active
- inhibition [4]: 40%
- inhibition (Mus musculus): Active
- Stability [5]: 89.4%
- inhibition [6]: inactive
- Activity (Rattus norvegicus [7]): Dose-dependent effect
- Activity_index (Rattus norvegicus [8]): 3.1
- inhibition [9]: 29%
- Activity (Rattus norvegicus [10]): 12.8 ng/mg
- Activity (Rattus norvegicus [11]): 6.6 ng/mg
- Activity (Rattus norvegicus [12]): 2.2%
- inhibition [13]: Dose-dependent effect
